Series [1] is described as follows: Inhibition of antigen receptor-mediated NF-kappaB activity in HEK293 cells after 16 hrs by luciferase reporter gene assay. As to conditions: Homo sapiens, HEK293, 16 h. For orientation: In a reporter assay the amount or activity of a reporter protein is the signal.
In a further series the target is Cytochrome P450 3A4 (Homo sapiens, UniProt P08684). Kind of series: Inhibition of CYP3A4-mediated hydroxylation of testosterone in human liver microsomes in NADPH co-factor system by RP-HPLC. The format is ADME, Microsome. Background: Microsomes from liver hold many membrane-bound enzymes, among them those of drug oxidation.
In series [2] the test system is Liver microsomes. Kind of series: Metabolic stability in human liver microsomes in PAPS co-factor system by RP-HPLC. It counts as ADME, Microsome. The method, boiled down:
(§1)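 Substrate at 100 µM with HLM or S9 at 1.6 mg/mL and 100 µM PAPS in 50 mM Tris–HCl pH 7.4, 37 °C. Started by adding HLM/S9. Aliquots at 0, 5, 15, 30, 45 and 60 min stopped in cold acetonitrile and run in duplicate. Sulfation taken from parent disappearance by RP-HPLC.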

Series [3] is described as follows: Metabolic stability in human liver S9 fraction in PAPS co-factor system by RP-HPLC. It counts as ADME, subcellular. In outline:
as §1

Series [4] can be described thus: Metabolic stability in human liver S9 fraction assessed as half life in NADPH co-factor system by RP-HPLC. It counts as ADME, subcellular. The method, boiled down:
(§2)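 Substrate at 100 µM with human liver microsomes or S9 at 1.6 mg/mL, NADPH-generating system (NADP+, 400 µM glucose-6-phosphate, DETAPAC, 4 IU/mL G6P dehydrogenase), 50 mM potassium phosphate pH 7.4, 37 °C with shaking. Started by adding HLM/S9. Aliquots at 0–60 min stopped in cold acetonitrile and run in duplicate. Parent loss measured by RP-HPLC.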

A short description of series [5]: Metabolic stability in human liver S9 fraction in UDPG co-factor system by RP-HPLC. It counts as ADME, subcellular. The method, boiled down:
(§3)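 Glucuronidation with UDPG cofactor plus lecithin, using HLM or S9 in 50 mM potassium phosphate pH 7.4 at 37 °C with shaking. Started by adding HLM/S9. Aliquots at 0–60 min stopped in cold acetonitrile and run in duplicate. Parent disappearance followed by RP-HPLC.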

The test system of series [6] is Liver microsomes. Kind of series: Metabolic stability in human liver microsomes in UDPG co-factor system by RP-HPLC. The format is ADME, Microsome. In outline: as §3
Series [7] is described as follows: Metabolic stability in human liver microsomes assessed as half life in NADPH co-factor system by RP-HPLC. It counts as ADME, Microsome. In outline:
as §2

Consider 31 molecules from ChEMBL document CHEMBL1157591, “Selective benzimidazole inhibitors of the antigen receptor-mediated NF-kappaB activation pathway” (Bioorg Med Chem, 2010).

Sequence of Cytochrome P450 3A4 (P08684 whole entry): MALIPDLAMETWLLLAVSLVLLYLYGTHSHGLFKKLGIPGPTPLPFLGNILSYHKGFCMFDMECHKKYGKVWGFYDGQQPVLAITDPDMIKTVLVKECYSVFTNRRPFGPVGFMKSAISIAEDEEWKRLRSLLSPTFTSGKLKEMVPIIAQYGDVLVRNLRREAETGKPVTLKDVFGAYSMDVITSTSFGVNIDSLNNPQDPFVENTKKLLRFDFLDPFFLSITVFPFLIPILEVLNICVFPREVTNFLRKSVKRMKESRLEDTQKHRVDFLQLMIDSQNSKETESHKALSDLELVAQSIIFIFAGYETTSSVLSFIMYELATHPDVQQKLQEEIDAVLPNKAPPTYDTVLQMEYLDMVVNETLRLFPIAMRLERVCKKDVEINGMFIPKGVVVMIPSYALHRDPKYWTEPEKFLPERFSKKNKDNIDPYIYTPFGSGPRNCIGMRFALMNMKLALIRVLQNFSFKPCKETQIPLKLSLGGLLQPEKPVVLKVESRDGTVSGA

As usually defined, the IC50 is the point on the concentration scale where inhibition reaches its midpoint. A low value points to higher potency. Molecule `CCCCNc1nc2cc(C)c(C)cc2n1CC(=O)c1cc(C(C)(C)C)c(O)c(C(C)(C)C)c1` returned an IC50 in series [1] of 0.1 µM. On the same count and under the same terms, the result for `Cc1cc2nc(N3CCOCC3)n(CC(=O)c3cc(C(C)(C)C)c(O)c(C(C)(C)C)c3)c2cc1C` reads above 5 µM; that for `Cc1cc2nc(N3CCCC(C)C3)n(CC(=O)c3cc(C(C)(C)C)c(O)c(C(C)(C)C)c3)c2cc1C` (centres undefined), above 5 µM; that for `CCN1CCN(c2nc3cc(C)c(C)cc3n2CC(=O)c2cc(C(C)(C)C)c(O)c(C(C)(C)C)c2)CC1`, above 5 µM. `COC[C@@H]1CCCN1c1nc2cc(C)c(C)cc2n1CC(=O)c1cc(C(C)(C)C)c(O)c(C(C)(C)C)c1` returned an IC50 in series [1] above 5 µM.

Turning to `COCCCNc1nc2cc(C)c(C)cc2n1CC(=O)c1cc(C)c(O)c(C)c1`, the IC50 in series [1] is above 5 µM. `COCCCNc1nc2cc(C)c(C)cc2n1CC(=O)c1cc(C(C)(C)C)c(O)c(C(C)(C)C)c1`: the results for the IC50 (on Cytochrome P450 3A4; in series [1]) were 97 µM and 0.25 µM, respectively.

`Cc1cc2nc(N3CCCC3)n(CC(=O)c3cc(C(C)(C)C)c(O)c(C(C)(C)C)c3)c2cc1C` yielded an IC50 in series [1] above 5 µM. On the same count and under the same terms, the result for `COc1ccccc1N1CCN(c2nc3cc(C)c(C)cc3n2CC(=O)c2cc(C(C)(C)C)c(O)c(C(C)(C)C)c2)CC1` reads above 5 µM; that for `Cc1cc2nc(N3CCCCC3CO)n(CC(=O)c3cc(C(C)(C)C)c(O)c(C(C)(C)C)c3)c2cc1C` (centres undefined), above 5 µM.

The term half-life denotes how long it takes for the measured level to halve. For `Cc1cc2nc(N3CCN(CCO)CC3)n(CC(=O)c3cc(C(C)(C)C)c(O)c(C(C)(C)C)c3)c2cc1C`, the IC50 in series [1] was above 5 µM. Moreover, the Stability entry (in the series on Liver microsomes [2]; in series [3]; in series [5]; in the series on Liver microsomes [6]) was “Stable” in each case. Also, the half-life in series [4] is 4.6 h.

With `Cc1cc2nc(N3CC(C)CC(C)C3)n(CC(=O)c3cc(C(C)(C)C)c(O)c(C(C)(C)C)c3)c2cc1C` (centres undefined), in series [1], the IC50 is above 5 µM.

As to `Cc1cc2nc(N3CCCCC3)n(CC(=O)c3cc(C(C)(C)C)c(O)c(C(C)(C)C)c3)c2cc1C`, the concentration for half-maximal inhibition (IC50) in series [1] was above 5 µM. The molecule `Cc1cc2nc(NCCCO)n(CC(=O)c3cc(C(C)(C)C)c(O)c(C(C)(C)C)c3)c2cc1C` registered an IC50 in series [1] of 0.07 µM. In addition, the Stability result (in the series with Liver microsomes [2]; in series [3]; in series [5]; with Liver microsomes [6]) was “Stable” each time. Further, the figures for the half-life in series [4] and in series [7] were 15.2 h and 5.5 h, respectively. For `COCCCNc1nc2cc(C)c(C)cc2n1CC(=O)c1ccc(O)cc1`, the concentration for half-maximal inhibition (IC50) in series [1] was above 5 µM.

In series [1], `CCC1C(C)CN(c2nc3cc(C)c(C)cc3n2CC(=O)c2cc(C(C)(C)C)c(O)c(C(C)(C)C)c2)C1C` (centres undefined) returned an IC50 above 5 µM.

In series [1], `Cc1cc2nc(N3CCC(O)CC3)n(CC(=O)c3cc(C(C)(C)C)c(O)c(C(C)(C)C)c3)c2cc1C` yielded an IC50 above 5 µM. On the same count and under the same terms, the result for `Cc1cc2nc(N3CCN(C)CC3)n(CC(=O)c3cc(C(C)(C)C)c(O)c(C(C)(C)C)c3)c2cc1C` reads above 5 µM.

With `COc1c(C(C)(C)C)cc(C(=O)Cn2c(NCCCO)nc3cc(C)c(C)cc32)cc1C(C)(C)C`, the IC50 at Cytochrome P450 3A4 was 67 µM; in series [1] it was 0.07 µM. Take `Cc1cc2nc(N3CCCCC3C)n(CC(=O)c3cc(C(C)(C)C)c(O)c(C(C)(C)C)c3)c2cc1C` (centres undefined): in series [1], the IC50 is above 5 µM. On the same count and under the same terms, the result for `Cc1cc2nc(N3CCC[C@H]3CN3CCCC3)n(CC(=O)c3cc(C(C)(C)C)c(O)c(C(C)(C)C)c3)c2cc1C` reads above 5 µM; that for `Cc1cc2nc(N3CCCCC3CN(C)C)n(CC(=O)c3cc(C(C)(C)C)c(O)c(C(C)(C)C)c3)c2cc1C` (centres undefined), above 5 µM. Still for that read-out and setting: the result for `Cc1cc2nc(N3CCC(Cc4ccccc4)CC3)n(CC(=O)c3cc(C(C)(C)C)c(O)c(C(C)(C)C)c3)c2cc1C` reads above 5 µM. As to `Cc1cc2nc(N3CCC(C)CC3)n(CC(=O)c3cc(C(C)(C)C)c(O)c(C(C)(C)C)c3)c2cc1C`, the IC50 in series [1] is above 5 µM. Regarding `C[C@]12CC[C@H]3[C@@H](CCC4=CC(=O)CC[C@@]43C)[C@@H]1CC[C@@H]2O` [TESTOSTERONE], the half-life in series [7] is 0.8 h. As for `Cc1cc2nc(N3CCC(O)C3)n(CC(=O)c3cc(C(C)(C)C)c(O)c(C(C)(C)C)c3)c2cc1C` (centres undefined), the IC50 in series [1] is above 5 µM. With `Cc1cc2nc(N3CCN(Cc4ccccc4)CC3)n(CC(=O)c3cc(C(C)(C)C)c(O)c(C(C)(C)C)c3)c2cc1C`, in series [1], the IC50 is above 5 µM. Besides, the Stability result (in the series on Liver microsomes [2]; in series [3]; in series [5]; with Liver microsomes [6]) was “Stable” in each case. Moreover, the half-life in series [4] is 4.4 h. As to `COCCCNc1nc2cc(C)c(C)cc2n1CC(=O)c1cc(C(C)(C)C)c(OC)c(C(C)(C)C)c1`, inhibition in series [1] was half-maximal at 0.25 µM (IC50). Same read-out and setting: the result for `Cc1cc2nc(NCCCO)n(CC(=O)c3ccc(O)cc3)c2cc1C` reads above 5 µM; that for `Cc1cc2nc(NCCCO)n(CC(=O)c3cc(C)c(O)c(C)c3)c2cc1C`, above 5 µM; that for `C#CCNc1nc2cc(C)c(C)cc2n1CC(=O)c1cc(C(C)(C)C)c(O)c(C(C)(C)C)c1`, above 8 µM.
